# Data reported in ChEMBL document CHEMBL3272331, “Diacridines, bifunctional intercalators. Chemistry and antitumor activity” (J Med Chem, 1978).
# Legend:
# Mus musculus = assay: Toxicity in mouse P388 cells allografted BDF/1 mouse consecutively administered on day 1 to day 9 post challenge measured on day 5; assay type: organism-based
# P388 [1] = assay: Antitumor activity against mouse P388 cells allografted in BDF/1 mouse assessed as increase in life span at optimal dose consecutively administered on day 1 to day 9 post challenge relative to control; assay type: functional
# In short: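 P-388 tumour passaged as ascites in DBA/2 mice; 1×10^6 ascites cells given ip to BDF/1 mice on day 0. Drug given daily for 9 consecutive days from day 1 to groups of six mice at 20, 10, 5, 2.5, 1.25 and 0.625 mg/kg/day. Day of death recorded; % ILS calculated from treated vs control life spans; dose giving optimal % ILS reported.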
# P388 [2] = assay: Growth inhibition of mouse P388 cells by in vitro assay; assay type: functional, cell-based; details: read-out: I50
# In short: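 P-388 murine leukemia cells kept in suspension culture were incubated with a range of diacridine concentrations. The concentration that reduced the rate of cell growth by 50% was taken as the I50.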
Structure (SMILES),LD10 (Mus musculus),ILS (P388 [1]),IC50 (P388 [2])
Cl.Nc1ccc2nc3ccccc3c(NCCCCCCCCNc3c4ccccc4nc4ccc(N)cc34)c2c1,> 20 mg/kg/day,60%,–
COc1ccc2c(NCCCCNc3c4ccccc4nc4cc(OC)ccc34)c3ccccc3nc2c1.Cl,> 20 mg/kg/day,10%,–
CCCCOc1cccc2c(NCCCCCCCCNc3c4ccccc4nc4c(OCCCC)cccc34)c3ccccc3nc12,7.6 mg/kg/day,7%,190 nM
CCc1cccc2c(NCCCCCCNc3c4ccccc4nc4c(CC)cccc34)c3ccccc3nc12,16 mg/kg/day,43%,230 nM
COc1cccc2c(NCCCCCCCCNc3c4ccccc4nc4c(OC)cccc34)c3ccccc3nc12,13.5 mg/kg/day,89%,290 nM
Clc1ccc2c(NCCCCCCCCNc3c4ccccc4nc4cc(Cl)ccc34)c3ccccc3nc2c1,> 20 mg/kg/day,29%,230 nM
COc1ccc2c(NCCCCCCNc3c4ccccc4nc4cc(OC)ccc34)c3ccccc3nc2c1,9.5 mg/kg/day,71%,240 nM
Brc1ccc2c(NCCCCCCCCNc3c4ccccc4nc4cc(Br)ccc34)c3ccccc3nc2c1,> 20 mg/kg/day,9%,210 nM
COc1ccc2c(NCCCCCCCCCCNc3c4ccccc4nc4cc(OC)ccc34)c3ccccc3nc2c1.Cl,8 mg/kg/day,55%,–
CCCCOc1cccc2c(NCCCCCCNc3c4ccccc4nc4c(OCCCC)cccc34)c3ccccc3nc12,6.5 mg/kg/day,7%,360 nM
c1ccc2c(NCCCCCCCCCCNc3c4ccccc4nc4ccccc34)c3ccccc3nc2c1,7 mg/kg/day,33%,380 nM
COc1ccc2nc3ccccc3c(NCCCCCCNc3c4ccccc4nc4ccc(OC)cc34)c2c1,8.6 mg/kg/day,25%,320 nM
c1ccc2c(NCCCCNc3c4ccccc4nc4ccccc34)c3ccccc3nc2c1,11 mg/kg/day,13%,2710 nM
CCc1cccc2c(NCCCCCCCCCCNc3c4ccccc4nc4c(CC)cccc34)c3ccccc3nc12,13 mg/kg/day,33%,150 nM
CCCOc1ccc2c(NCCCCCCCCNc3c4ccccc4nc4cc(OCCC)ccc34)c3ccccc3nc2c1,5.5 mg/kg/day,63%,210 nM
COc1cccc2c(NCCCCCCNc3c4ccccc4nc4c(OC)cccc34)c3ccccc3nc12,12.5 mg/kg/day,62%,190 nM
COc1ccc2c(NCCCCCCCCNc3c4ccc(OC)cc4nc4ccc(Cl)cc34)c3cc(Cl)ccc3nc2c1,7 mg/kg/day,18%,160 nM
c1ccc2c(NCCCCCCCCCCNc3c4ccccc4nc4ncccc34)c3cccnc3nc2c1,–,22%,–
COc1ccc2nc3cc(Cl)ccc3c(NCCCCCCCCNc3c4ccc(Cl)cc4nc4ccc(OC)cc34)c2c1,> 20 mg/kg/day,9%,–
CCCCOc1cccc2c(NCCNc3c4ccccc4nc4c(OCCCC)cccc34)c3ccccc3nc12,12.5 mg/kg/day,9%,–
COc1ccc2nc3ccccc3c(NCCCCCCCCNc3c4ccccc4nc4ccc(OC)cc34)c2c1,6 mg/kg/day,30%,190 nM
c1ccc2c(NCCCCCCCCNc3c4ccccc4nc4ccccc34)c3ccccc3nc2c1,13.5 mg/kg/day,60%,320 nM
COc1ccc2c(NCCCCCCCCNc3c4ccc(OC)cc4nc4c(OC)cccc34)c3cccc(OC)c3nc2c1,13 mg/kg/day,66%,420 nM
CCCOc1ccc2c(NCCCCCCNc3c4ccccc4nc4cc(OCCC)ccc34)c3ccccc3nc2c1,6.8 mg/kg/day,37%,320 nM
